Source: paper PMC5485419 (Theranostics, 2017)
Converted amounts (≈) assume the structure as drawn.

Columns and labels:
COX-1 (ovine) = target: T1, COX-1 (ovine) (Ovis aries, UniProt P05979); assay: COX Fluorescent Inhibitor Screening Assay, COX-1; format: biochemical
T1 sequence (P05979 25-600): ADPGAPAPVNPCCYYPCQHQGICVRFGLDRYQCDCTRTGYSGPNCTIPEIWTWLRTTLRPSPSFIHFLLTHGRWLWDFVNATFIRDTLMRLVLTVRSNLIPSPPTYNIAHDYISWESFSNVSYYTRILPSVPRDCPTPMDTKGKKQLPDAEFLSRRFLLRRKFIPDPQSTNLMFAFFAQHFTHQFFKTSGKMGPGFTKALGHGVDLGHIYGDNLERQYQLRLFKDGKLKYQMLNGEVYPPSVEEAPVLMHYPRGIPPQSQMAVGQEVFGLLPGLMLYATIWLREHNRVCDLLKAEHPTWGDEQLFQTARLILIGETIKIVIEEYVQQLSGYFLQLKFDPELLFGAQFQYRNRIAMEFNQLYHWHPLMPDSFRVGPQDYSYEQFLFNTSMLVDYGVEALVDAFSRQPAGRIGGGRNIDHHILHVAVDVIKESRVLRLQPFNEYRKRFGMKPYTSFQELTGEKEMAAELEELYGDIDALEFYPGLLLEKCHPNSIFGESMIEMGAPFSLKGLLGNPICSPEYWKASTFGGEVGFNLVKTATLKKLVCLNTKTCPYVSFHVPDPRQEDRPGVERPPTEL
Outline: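 The kit's peroxidase read-out was used: PGG2 converts ADHP to resorufin, read at excitation 530-540 nm and emission 585-595 nm. Ovine COX-1 was mixed with inhibitor, heme, fluorometric substrate and assay buffer. Arachidonic acid started the reaction, and plates were read exactly 2 min later at room temperature. No-enzyme blanks and no-inhibitor controls were included, and each compound was run in triplicate.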

[1] = In vitro FLS cell toxicity assay; format: cell-based; settings: Sprague Dawley, rat
Outline: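 FLS cells from adjuvant-arthritic rat joints, in MEM with 10 % fetal calf serum at 37 °C and 5 % CO2, were seeded at 1.0×10^5/well and grown overnight. Cells were treated with six concentrations for 48 h, then given 20 µl MTT (5 mg/ml) for 4 h. Formazan was dissolved in DMSO and A490 read. Viability is relative to untreated cells, in triplicate; IC50 was read from the curves.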

[2] = tested on: IL-1 and TNFα production by FLS cells; assay: Determination of IL-1 and TNF-α in FLS cell supernatants; format: cell-based, rat; settings: 0.355 mg/ml, 48 h, compared with the untreated control group
Outline: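 Rat FLS cells, isolated from synovial tissue of adjuvant-arthritic rats, were seeded at 1×10^5/well in MEM with 10 % fetal calf serum (37 °C, 5 % CO2) and grown overnight. They were then exposed to test compound at 0.355 mg/ml for 48 h. Supernatant cytokines were measured by ELISA against untreated cells, in triplicate (n = 3), with one-way ANOVA.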

FLS cells = assay: Apoptosis detection in FLS cells; format: cell-based, rat; settings: all at 0.4 mg/ml Ket, 48 h, versus untreated groups
Outline: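 FLS cells were taken from arthritis-affected rat joints and grown in MEM with 10 % fetal calf serum at 37 °C under 5 % CO2. Cells were seeded at 1 × 10^6 per well, grown overnight, and exposed to the test compound (0.016-0.71 mg/ml) for 48 h. They were then trypsinised, washed, and resuspended at ∼1×10^6 cells/mL in annexin-binding buffer. Alexa Fluor 488 annexin V and PI were added for 15 min at room temperature before immediate flow cytometry.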

In vitro release profile = format: physicochemical; settings: non-gelled solution controls, 37 °C, PBS pH 7.4, dialysis bags
Outline: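 Samples of 200 μL at 4 mg/ml (gels, non-gelled conjugate solutions and parent drug) were dialysed (MWCO 800-1000) against PBS pH 7.4 at 37 °C. The 200 μL release medium was sampled and refreshed at set times. Released conjugate was quantified by C18 HPLC (30 °C; acetonitrile/0.1 % TFA gradient; 1.0 mL/min) at 260 nm.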

IC50 (COX-1 (ovine)): 5.1 µM | Time of drug release from solution (In vitro release profile): within a few hours
Structure (SMILES): C[C@H](C(=O)O)c1cccc(C(=O)c2ccccc2)c1 [(S)-Ket, (S)-Ketoprofen]
IC50 at 48 h [1]: 159 µg/mL (≈ 625 µM) | IL-1 production by FLS cells [2]: trace amounts | TNFα production by FLS cells [2]: comparatively lower amount | Extent of apoptosis in FLS cells (FLS cells): greater degree of cell death than untreated groups
